≈ marks a conversion by molar mass, not a printed value.
Key:
Candida albicans [1] = test: Antifungal activity against Candida albicans, activity expressed as […] inhibitory zone (mm, diameter); format: functional
Procedure, shortened: (§1)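 Yeast grown in Sabouraud's dextrose broth, 24-h culture seeded 1:100 into agar; paper disks carrying 0.05 mg drug (from 1 mg/mL stock in Me2SO-EtOH 1:9); 37 °C, read after 48 h as zone diameter (mm).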

Epidermophyton floccosum [2] = test: Antifungal activity against Epidermophyton floccosum, activity expressed as inhibitory zone (mm, diameter); format: functional
Procedure, shortened: (§2)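 Dermatophytes grown in Sabouraud's dextrose broth, 4-5 day cultures seeded 1:100 into agar; disks with 0.05 mg drug (1 mg/mL stock, Me2SO-EtOH 1:9); grown and tested at 28 °C, zone diameter (mm) read after 48 h.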

Trichomonas vaginalis [3] = test: Antiprotozoal activity measured as the conc for <[…]% inhibition of Trichomonas vaginalis; format: functional, organism-based
Candida albicans [4] = test: Antifungal activity against Candida albicans, activity expressed as minimum inhibitory concentration ([…]); format: functional
Saccharomyces cerevisiae [5] = test: Antifungal activity against Saccharomyces cerevisiae, activity expressed as minimum inhibitory concentration ([…]).; format: functional
Trichophyton benhamiae [6] = test: Antifungal activity against Trichophyton mentagrophytes, activity expressed as inhibitory zone (mm, diameter); format: functional, Arthroderma benhamiae; procedure, shortened: as §2
Clostridium novyi = test: Antibacterial activity against Clostridium novyi, activity expressed as inhibitory zone (mm, diameter); format: functional
Procedure, shortened: (§3)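 Agar diffusion: disks loaded with 0.05 mg drug (stock 1 mg/mL in Me2SO-EtOH 1:9) on brain-heart infusion agar seeded 1:100 with 48-h anaerobe culture grown in thioglycolate broth; incubated anaerobically at 37 °C for 24 h; zone diameter measured in mm.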

Trichomonas vaginalis [7] = test: Antiprotozoal activity measured as the conc for<[…]% inhibition of Trichomonas vaginalis; format: functional, organism-based
Epidermophyton floccosum [8] = test: Antifungal activity against Epidermophyton floccosum, activity expressed as minimum inhibitory concentration ([…]); format: functional
Saccharomyces cerevisiae [9] = test: Antifungal activity against Saccharomyces cerevisiae, activity expressed as inhibitory zone (mm, diameter); format: functional; procedure, shortened: as §1
Trichophyton benhamiae [10] = test: Antifungal activity against Trichophyton mentagrophytes, activity expressed as minimum inhibitory concentration ([…]).; format: functional, Arthroderma benhamiae
Actinomyces israelii = test: Antibacterial activity against Actinomyces israelii, activity expressed as inhibitory zone (mm, diameter); format: functional; procedure, shortened: as §3
Tritrichomonas suis [11] = test: Antiprotozoal activity measured as the conc for < […]% inhibition of Trichomonas foetus; format: functional, organism-based
Streptococcus pyogenes = test: Antibacterial activity against Streptococcus pyogenes C, activity expressed as inhibitory zone (mm, diameter); format: functional; procedure, shortened: as §3
Bacteroides fragilis = test: Antibacterial activity against Bacteroides fragilis, activity expressed as […] inhibitory zone (mm, diameter); format: functional
Procedure, shortened: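 Agar diffusion vs B. fragilis grown in thioglycolate broth: 0.05 mg drug per paper disk (stock 1 mg/mL, Me2SO-EtOH 1:9), brain-heart infusion agar seeded with 48-h culture at 1:100, anaerobic 37 °C, 24 h; zone diameter in mm.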

Cutibacterium acnes [12] = test: Antibacterial activity against Propionibacterium acnes, activity expressed as inhibitory zone (mm, diameter); QA is questionable activity; format: functional, organism-based; procedure, shortened: as §3
Cutibacterium acnes [13] = test: Antibacterial activity against Propionibacterium acnes, activity expressed as inhibitory zone (mm, diameter); format: functional; procedure, shortened: as §3
Entamoeba histolytica [14] = test: Antiprotozoal activity measured as the conc for <[…]% inhibition of Entamoeba histolytica; format: functional, organism-based
Tritrichomonas suis [15] = test: Antiprotozoal activity measured as the conc for <[…]% inhibition of Trichomonas foetus; format: functional, organism-based
Entamoeba histolytica [16] = test: Antiprotozoal activity measured as the conc for >95% inhibition of Entamoeba histolytica; format: functional, organism-based
Procedure, shortened: (§4)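 E. histolytica (J 190) grown 48 h at 37 °C in modified Boeck Drbohlav medium, pooled; 0.6 × 10^6 organisms inoculated into 10 mL medium with drug at 32 to 0.06 µg/mL, incubated 48 h.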

Candida albicans [17] = test: Antifungal activity against Candida albicans, activity expressed as minimum inhibitory concentration (ug/mL); format: functional
Procedure, shortened: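 Tube dilution in Sabouraud's dextrose broth (ca. 3 mL/tube) at 37 °C; inoculum from 24-h yeast culture, 1:1000 in saline. Drug dissolved in Me2SO-EtOH (1:9), stock 3.2 mg/mL; twofold serial dilutions 32 to 0.06 µg/mL. Read after 48 h; MIC = lowest concentration with no visible growth.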

Trichomonas vaginalis [18] = test: Antiprotozoal activity measured as the conc for 95-[…]% inhibition of Trichomonas vaginalis; format: functional, organism-based
Saccharomyces cerevisiae [19] = test: Antifungal activity against Saccharomyces cerevisiae, activity expressed as minimum inhibitory concentration (ug/mL).; format: functional
Trichomonas vaginalis [20] = test: Antiprotozoal activity measured as the conc for 100% inhibition of Trichomonas vaginalis; format: functional, organism-based
Procedure, shortened: (§5)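 Protozoa grown 48 h (T. vaginalis in TYM 721, T. foetus in TYM 359, E. histolytica J 190 in modified Boeck Drbohlav medium, 37 °C) and pooled; 0.6 × 10^6 organisms into 10-mL tubes with drug 32 to 0.06 µg/mL, 48 h; inhibition scored microscopically against untreated controls as 100, >95, 95-25 or <25%.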

Trichophyton benhamiae [21] = test: Antifungal activity against Trichophyton mentagrophytes, activity expressed as minimum inhibitory concentration (ug/mL).; format: functional, Arthroderma benhamiae
Tritrichomonas suis [22] = test: Antiprotozoal activity measured as the conc for 95-[…]% inhibition of Trichomonas foetus; format: functional, organism-based
Trichomonas vaginalis [23] = test: Antiprotozoal activity measured as the conc for >95% inhibition of Trichomonas vaginalis; format: functional, organism-based; procedure, shortened: as §5
Tritrichomonas suis [24] = test: Antiprotozoal activity measured as the conc for 100% inhibition of Trichomonas foetus; format: functional, organism-based; procedure, shortened: as §5
Epidermophyton floccosum [25] = test: Antifungal activity against Epidermophyton floccosum, activity expressed as minimum inhibitory concentration (ug/mL); format: functional
Entamoeba histolytica [26] = test: Antiprotozoal activity measured as the conc for 100% inhibition of Entamoeba histolytica; format: functional, organism-based; procedure, shortened: as §4
Tritrichomonas suis [27] = test: Antiprotozoal activity measured as the conc for >95% inhibition of Trichomonas foetus; format: functional, organism-based; procedure, shortened: as §5
Entamoeba histolytica [28] = test: Antiprotozoal activity measured as the conc for 95-[…]% inhibition of Entamoeba histolytica; format: functional, organism-based
Saccharomyces cerevisiae [29] = test: Antifungal activity against Saccharomyces cerevisiae, activity expressed as inhibitory zone (mm, diameter); QA is questionable activity; format: functional, organism-based; procedure, shortened: as §1
[30] = Candida albicans, read-out: MIC
[31] = Saccharomyces cerevisiae, read-out: MIC
[32] = Trichophyton benhamiae, read-out: MIC
[33] = Epidermophyton floccosum, read-out: MIC

`COc1ccccc1C[C@H]1NC[C@H](O)[C@H]1OC(C)=O` showed an Inhibitory zone (Candida albicans [1]) of 0 mm, an Inhibitory zone (Epidermophyton floccosum [2]) of 0 mm and a Concentration (Trichomonas vaginalis [3]) of 32 µg/mL. For the same molecule, the MIC (Candida albicans [4]) was over 32 µg/mL, the MIC (Saccharomyces cerevisiae [5]) was over 32 µg/mL and the Inhibitory zone (Trichophyton benhamiae [6]) was 0 mm. It also gave an Inhibitory zone (Clostridium novyi) of 13 mm, a Concentration (Trichomonas vaginalis [7]) of 32 µg/mL and an MIC (Epidermophyton floccosum [8]) of over 32 µg/mL. It also gave an Inhibitory zone (Saccharomyces cerevisiae [9]) of 0 mm, an MIC (Trichophyton benhamiae [10]) of over 32 µg/mL and an Inhibitory zone (Actinomyces israelii) of 0 mm. The Concentration (Tritrichomonas suis [11]) was 32 µg/mL, the Inhibitory zone (Streptococcus pyogenes) was 0 mm and the Inhibitory zone (Bacteroides fragilis) was 0 mm. For the same molecule, the Inhibitory zone (Cutibacterium acnes [12]) was “Questionable activity”.

`COc1ccc(C(C)[C@H]2NC[C@H](O)[C@H]2OC(C)=O)cc1` (some centres not stated) gave an Inhibitory zone (Cutibacterium acnes [13]) of 0 mm, an Inhibitory zone (Candida albicans [1]) of 0 mm and an Inhibitory zone (Epidermophyton floccosum [2]) of 0 mm. For the same molecule, the Concentration (Trichomonas vaginalis [3]) was 32 µg/mL, the MIC (Candida albicans [4]) was over 32 µg/mL and the Concentration (Entamoeba histolytica [14]) was 32 µg/mL. For the same molecule, the MIC (Saccharomyces cerevisiae [5]) was over 32 µg/mL, the Inhibitory zone (Trichophyton benhamiae [6]) was 0 mm and the Inhibitory zone (Clostridium novyi) was 8 mm. For the same molecule, the MIC (Epidermophyton floccosum [8]) was over 32 µg/mL, the Concentration (Tritrichomonas suis [15]) was 32 µg/mL and the Inhibitory zone (Saccharomyces cerevisiae [9]) was 0 mm. It also gave an MIC (Trichophyton benhamiae [10]) of over 32 µg/mL, an Inhibitory zone (Actinomyces israelii) of 0 mm and an Inhibitory zone (Streptococcus pyogenes) of 0 mm. For the same molecule, the Inhibitory zone (Bacteroides fragilis) was 24 mm.

Molecule `Cc1ncc([N+](=O)[O-])n1CCO` [METRONIDAZOLE] has a Concentration (Entamoeba histolytica [16]) of 0.12 µg/mL, an Inhibitory zone (Cutibacterium acnes [13]) of 0 mm and an Inhibitory zone (Candida albicans [1]) of 0 mm. It also gave an Inhibitory zone (Epidermophyton floccosum [2]) of 8 mm, an MIC (Candida albicans [17]; [30]) of over 32 µg/mL and a Concentration (Trichomonas vaginalis [18]) of 0.12 µg/mL. The Concentration (Trichomonas vaginalis [3]) was 0.06 µg/mL, the MIC (Saccharomyces cerevisiae [19]; [31]) was over 32 µg/mL and the Concentration (Trichomonas vaginalis [20]) was 0.5 µg/mL. For the same molecule, the MIC (Trichophyton benhamiae [21]; [32]) was over 32 µg/mL, the Concentration (Tritrichomonas suis [22]) was 0.25 µg/mL and the Concentration (Trichomonas vaginalis [23]) was 0.25 µg/mL. The Inhibitory zone (Trichophyton benhamiae [6]) was 0 mm, the Inhibitory zone (Clostridium novyi) was 25 mm and the Concentration (Tritrichomonas suis [15]) was 0.12 µg/mL. It also gave a Concentration (Tritrichomonas suis [24]) of 0.5 µg/mL, an Inhibitory zone (Actinomyces israelii) of 0 mm and an Inhibitory zone (Streptococcus pyogenes) of 0 mm. For the same molecule, the Inhibitory zone (Bacteroides fragilis) was 20 mm, the MIC (Epidermophyton floccosum [25]; [33]) was over 32 µg/mL and the Concentration (Entamoeba histolytica [26]) was 0.25 µg/mL.

For `COc1ccc(C[C@H]2NC[C@H](O)[C@H]2OC(C)=O)cc1` (racemic), the Concentration (Entamoeba histolytica [16]) was 2 µg/mL, the Concentration (Tritrichomonas suis [27]) was 2 µg/mL and the Concentration (Trichomonas vaginalis [18]) was 0.5 µg/mL. The Concentration (Trichomonas vaginalis [3]) was 0.25 µg/mL, the Concentration (Trichomonas vaginalis [20]) was 2 µg/mL and the Concentration (Entamoeba histolytica [14]) was 0.25 µg/mL. For the same molecule, the Concentration (Trichomonas vaginalis [23]) was 1 µg/mL, the Concentration (Tritrichomonas suis [15]) was 1 µg/mL and the Concentration (Tritrichomonas suis [24]) was 8 µg/mL. For the same molecule, the Concentration (Entamoeba histolytica [28]) was 0.5 µg/mL and the Concentration (Entamoeba histolytica [26]) was 4 µg/mL.

With `COc1ccc(C[C@H]2NC[C@H](O)[C@H]2OC(C)=O)cc1` [ANISOMYCIN] the MIC (Candida albicans [17]) was 4 µg/mL (≈ 15.1 µM), the MIC (Saccharomyces cerevisiae [19]) was 0.25 µg/mL (≈ 0.942 µM) and the MIC (Trichophyton benhamiae [21]) was 2 µg/mL (≈ 7.54 µM). For the same molecule, the Inhibitory zone (Saccharomyces cerevisiae [9]) was 13 mm, the Inhibitory zone (Bacteroides fragilis) was 10 mm and the MIC (Epidermophyton floccosum [25]) was 16 µg/mL (≈ 60.3 µM).

With `CC(=O)O[C@@H]1[C@@H](O)CN[C@@H]1Cc1ccccc1` the Concentration (Entamoeba histolytica [16]) was 2 µg/mL, the Inhibitory zone (Cutibacterium acnes [13]) was 0 mm and the Inhibitory zone (Candida albicans [1]) was 0 mm. The Concentration (Tritrichomonas suis [27]) was 16 µg/mL, the Inhibitory zone (Epidermophyton floccosum [2]) was 8 mm and the MIC (Candida albicans [17]; [30]) was 32 µg/mL (≈ 136 µM). It also gave a Concentration (Trichomonas vaginalis [18]) of 2 µg/mL, an MIC (Saccharomyces cerevisiae [19]; [31]) of 2 µg/mL (≈ 8.5 µM) and a Concentration (Trichomonas vaginalis [20]) of 8 µg/mL. The QA (Saccharomyces cerevisiae [29]) was “questionable activity”, the MIC (Trichophyton benhamiae [21]; [32]) was 16 µg/mL (≈ 68 µM) and the Concentration (Tritrichomonas suis [22]) was 4 µg/mL. For the same molecule, the Concentration (Trichomonas vaginalis [23]) was 4 µg/mL, the Inhibitory zone (Trichophyton benhamiae [6]) was 10 mm and the Inhibitory zone (Clostridium novyi) was 0 mm. For the same molecule, the Concentration (Tritrichomonas suis [15]) was 2 µg/mL, the Concentration (Tritrichomonas suis [24]) was 32 µg/mL and the Inhibitory zone (Actinomyces israelii) was 0 mm. The Inhibitory zone (Streptococcus pyogenes) was 0 mm, the Inhibitory zone (Bacteroides fragilis) was 0 mm and the MIC (Epidermophyton floccosum [25]; [33]) was 32 µg/mL (≈ 136 µM). For the same molecule, the Concentration (Entamoeba histolytica [26]) was 16 µg/mL.

— ChEMBL document CHEMBL1122441, “Structure-activity relationships of synthetic antibiotic analogues of anisomycin” (1983)
